From publication PMC7564034 (Acta Pharmaceutica Sinica. B, 2019)
Like-named read-outs stand apart in the source and are kept apart here.

Assays:
[1] = Mice body weight in the 5FU combination study; type: in vivo, Balb/c mice harboring LoVo xenografts; settings: 5FU 15 mg/kg/3 days i.p.; 17-day treatment
How it was run: (§1)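 LoVo-xenograft mice with all tumors above 50 mm3 were dosed i.p. for 20 days: 10 mL/kg/day, 5 mg/kg/day, and/or 5FU 15 mg/kg every 3 days. Body weight and tumor axes were recorded daily; tumor volume = 1/2 × a × b². Tumors were resected after treatment. Weight change was read after 17 days; mean ± SEM.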

[2] = test system: LoVo colon cancer xenograft; assay: Xenograft tumor growth, SMI combined with 5FU, 14-day treatment; type: in vivo, Balb/c nude mice; settings: compared to vehicle treated group; SMI 10 mL/kg/day, 5FU 15 mg/kg/3 days i.p., 14 days
LoVo xenografts = assay: Xenograft tumor growth, SMI or Rd combined with 5FU, 20-day treatment; type: in vivo, Balb/c mice; settings: compared to vehicle + saline; SMI 10 mL/kg/day, Rd 5 mg/kg/day, 5FU 15 mg/kg/3 days i.p., 20 days
How it was run: as §1

[3] = type: in vivo, mice harboring xenograft tumors; settings: after intraperitoneal injection of Rb1, Rc, or Rd; data not shown
[4] = type: in vivo, Balb/c nude mice harboring LoVo xenografts; settings: 8-day vs single SMI 10 mL/kg/day i.p.
[5] = Constituent ratio of ginsenosides in SMI, plasma, tumor and endothelial cells; type: in vivo, Balb/c nude mice harboring LoVo xenografts; settings: 20 min after 15-day SMI treatment
How it was run: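 Tissues were sampled 20 min after the last dose of a 15-day i.p. course. Tumors were digested 1 h in DMEM with collagenase I (2 mg/mL) and DNase I (0.1 mg/mL), then strained through 40 μm mesh. CD31+ cells were enriched with PE anti-mouse CD31 and anti-PE magnetic particles, with purity checked by CD45/viability flow cytometry; n = 3. Each ratio = concentration of the constituent / summed eight ginsenosides.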

[6] = type: in vivo, Balb/c nude mice harboring LoVo xenografts; settings: for Cmax / Tmax: Balb/c nude, mouse, plasma, ip; for AUC0–∞ in plasma relative to those of Re, Rg1, Rg3 and Ro: after single or multiple SMI administration
How it was run: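 Male LoVo-xenograft nude mice (6 weeks old) received 10 mL/kg i.p., either once or daily for 8 days. Blood (~0.1 mL) was drawn from the oculi chorioideae vein into heparin tubes between 5 min and 96 h after the last dose, 5 mice per time point. Plasma was spun at 8000 rpm for 5 min and extracted with methanol. AUC0–∞ and the multiple/single ratio were derived.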

VEGF = assay: ELISA of VEGF secretion in tumors; type: in vivo, Balb/c mice harboring LoVo xenografts; settings: 15 days i.p.; SMI, Rd-H 5 mg/kg, Rb1, Rg1; vs vehicle
How it was run: (§2)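 Mice received test compound i.p. for 15 days. Tumors were harvested 20 min after the final dose and homogenized in RIPA buffer. VEGF and FGF were quantified by ELISA kit and normalized to protein content measured by BCA assay. Compared with vehicle.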

FGF = assay: ELISA of FGF secretion in tumors; type: in vivo, Balb/c mice harboring LoVo xenografts; settings: 15 days i.p.; SMI, Rd-H 5 mg/kg, Rb1, Rg1; vs vehicle
How it was run: as §2

| Detection in plasma or tumor tissues [3] | AUC0–∞ ratio Multiple/Single in tumors [4] | Constituent ratio in TECs [5] [%] | Constituent ratio in plasma [5] [%] | Constituent ratio in tumor tissues [5] [%] | Cmax ([6]; 10 mL/kg) [ng/mL] | Tmax ([6]; 10 mL/kg) [h] | Cmax ([6]; 10 mL/kg/day) [ng/mL] | Tmax ([6]; 10 mL/kg/day) [h] | AUC0–∞ in plasma relative to those of Re, Rg1, Rg3 and Ro [6] | Structure (SMILES) | Suppression of the increase of mice body weight [1] [%] | Suppression of tumor growth [2] [%] | Suppression of tumor growth (LoVo xenografts) [%] | Reduction of the secretion of VEGF in tumors (VEGF) [%] | Suppression of the secretion of FGF in tumors (FGF) [%] |
| --- | --- | --- | --- | --- | --- | --- | --- | --- | --- | --- | --- | --- | --- | --- | --- |
|  |  |  |  |  |  |  |  |  |  | O=c1[nH]cc(F)c(=O)[nH]1 [5FU, 5-fluorouracil] | 65 | 49.0 | 17 |  |  |
| neither Rg3 nor CK could be detected |  |  |  |  |  |  |  |  |  | CC(C)=CCC[C@](C)(O[C@@H]1O[C@H](CO)[C@@H](O)[C@H](O)[C@H]1O)[C@H]1CC[C@]2(C)[C@@H]1[C@H](O)C[C@@H]1[C@@]3(C)CC[C@H](O)C(C)(C)[C@@H]3CC[C@]12C [CK, compound K] |  |  |  |  |  |
|  | 1.64 | 14.9 | 34.5 | 21.9 | 20600 | 1 | 49400 | 2 | more than 20 times | CC(C)=CCC[C@](C)(O[C@@H]1O[C@H](CO[C@@H]2O[C@H](CO)[C@@H](O)[C@H](O)[C@H]2O)[C@@H](O)[C@H](O)[C@H]1O)[C@H]1CC[C@]2(C)[C@@H]1[C@H](O)C[C@@H]1[C@@]3(C)CC[C@H](O[C@@H]4O[C@H](CO)[C@@H](O)[C@H](O)[C@H]4O[C@@H]4O[C@H](CO)[C@@H](O)[C@H](O)[C@H]4O)C(C)(C)[C@@H]3CC[C@]12C [Rb1, ginsenoside Rb1] |  |  |  | 15 | 99 |
|  | 5.67 |  |  |  | 7800 | 4 | 16900 | 2 | more than 20 times | CC(C)=CCC[C@](C)(O[C@@H]1O[C@H](CO[C@@H]2O[C@@H](CO)[C@H](O)[C@H]2O)[C@@H](O)[C@H](O)[C@H]1O)[C@H]1CC[C@]2(C)[C@@H]1[C@H](O)C[C@@H]1[C@@]3(C)CC[C@H](O[C@@H]4O[C@H](CO)[C@@H](O)[C@H](O)[C@H]4O[C@@H]4O[C@H](CO)[C@@H](O)[C@H](O)[C@H]4O)C(C)(C)[C@@H]3CC[C@]12C [Rc] |  |  |  |  |  |
